Laboratory results: ChEMBL document CHEMBL1649328, “Assessment of pandemic and seasonal influenza A (H1N1) virus susceptibility to neuraminidase inhibitors in three enzyme activity inhibition assays” (Antimicrob Agents Chemother, 2010)
pIC50: −log10 of the molar value.

Assays:
Assay type in all cases: functional, organism-based
Influenza A virus [1] = assay: Antiviral activity against influenza A (A/Montana/02/2009 (H1N1)) virus harboring neuraminidase H275Y mutant after 30 mins by NA-star substrate based chemiluminescent assay
Method in brief: (§1)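 Titrated virus in NA-Star buffer (26 mM MES, 4 mM CaCl2, pH 6.0) was preincubated with ten half-log inhibitor dilutions (0.03–1,000 nM final) for 30 min at 37°C, then with substrate for 30 min at room temperature. Accelerator solution was added and luminescence read for 0.1 s. IC50 came from a Vmax·[1−x/(K+x)] fit, mean of ≥3 experiments.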

Influenza A virus [2] = assay: Antiviral activity against influenza A (A/Washington/29/2009 (H1N1)) virus harboring neuraminidase H275Y mutant after 16 to 18 hrs by fetuin substrate based colorimetric assay
Method in brief: (§2)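 Colorimetric NA inhibition with fetuin substrate. Virus was diluted in NA-Star buffer (26 mM MES, 4 mM CaCl2, pH 6.0) to give OD549 of 0.4–0.8 after 18 h. It was preincubated with ten half-log inhibitor dilutions (0.03–1,000 nM final) for 1 h at 37°C, then with fetuin (5.5 mg/ml final) for 16–18 h at 37°C. Released sialic acid was read at 549 nm after periodate/TBA reaction and butanol extraction. IC50 came from a Vmax·[1−x/(K+x)] fit, mean of ≥2 experiments.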

Influenza A virus [3] = assay: Antiviral activity against influenza A (A/Montana/02/2009 (H1N1)) virus harboring neuraminidase H275Y mutant after 30 mins by MUNANA substrate based fluorometric assay
Method in brief: (§3)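 Fluorometric NA inhibition with MUNANA (100 μM final). Titrated virus in NA-Star buffer (26 mM MES, 4 mM CaCl2, pH 6.0) was preincubated with ten half-log inhibitor dilutions (0.03–1,000 nM final) for 30 min at 37°C, then with substrate for 30 min at 37°C. The reaction was stopped with 0.1 M glycine in 25% ethanol, pH 10.7, and 4-methylumbelliferone was read at ex 365/em 450 nm. IC50 came from a Vmax·[1−x/(K+x)] fit, mean of ≥3 experiments.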

Influenza A virus [4] = assay: Antiviral activity against influenza A (A/Singapore/57/2009 (H1N1)) virus harboring neuraminidase H275Y mutant after 16 to 18 hrs by fetuin substrate based colorimetric assay; method in brief: as §2
Influenza A virus [5] = assay: Antiviral activity against influenza A (A/North Carolina/01/2009 (H1N1)) virus harboring neuraminidase H275Y mutant after 30 mins by MUNANA substrate based fluorometric assay; method in brief: as §3
Influenza A virus [6] = assay: Antiviral activity against influenza A (A/Hong Kong/2369/2009 (H1N1)) virus harboring neuraminidase H275Y mutant after 30 mins by NA-star substrate based chemiluminescent assay; method in brief: as §1
Influenza A virus [7] = assay: Antiviral activity against influenza A (A/Singapore/57/2009 (H1N1)) virus harboring neuraminidase H275Y mutant after 30 mins by MUNANA substrate based fluorometric assay; method in brief: as §3
Influenza A virus [8] = assay: Antiviral activity against influenza A (A/North Carolina/01/2009 (H1N1)) virus harboring neuraminidase H275Y mutant after 16 to 18 hrs by fetuin substrate based colorimetric assay; method in brief: as §2
Influenza A virus [9] = assay: Antiviral activity against influenza A (A/Montana/02/2009 (H1N1)) virus harboring neuraminidase H275Y mutant after 16 to 18 hrs by fetuin substrate based colorimetric assay; method in brief: as §2
Influenza A virus [10] = assay: Antiviral activity against influenza A (A/Washington/29/2009 (H1N1)) virus harboring neuraminidase H275Y mutant after 30 mins by MUNANA substrate based fluorometric assay; method in brief: as §3
Influenza A virus [11] = assay: Antiviral activity against influenza A (A/Osaka/180/2009 (H1N1)) virus harboring neuraminidase H275Y mutant after 30 mins by NA-star substrate based chemiluminescent assay; method in brief: as §1
Influenza A virus [12] = assay: Antiviral activity against influenza A (A/Singapore/57/2009 (H1N1)) virus harboring neuraminidase H275Y mutant after 30 mins by NA-star substrate based chemiluminescent assay; method in brief: as §1
Influenza A virus [13] = assay: Antiviral activity against influenza A (A/Hong Kong/2369/2009 (H1N1)) virus harboring neuraminidase H275Y mutant after 30 mins by MUNANA substrate based fluorometric assay; method in brief: as §3
Influenza A virus [14] = assay: Antiviral activity against influenza A (A/North Carolina/01/2009 (H1N1)) virus harboring neuraminidase H275Y mutant after 30 mins by NA-star substrate based chemiluminescent assay; method in brief: as §1
Influenza A virus [15] = assay: Antiviral activity against influenza A (A/Hong Kong/2369/2009 (H1N1)) virus harboring neuraminidase H275Y mutant after 16 to 18 hrs by fetuin substrate based colorimetric assay; method in brief: as §2
Influenza A virus [16] = assay: Antiviral activity against influenza A (A/Washington/29/2009 (H1N1)) virus harboring neuraminidase H275Y mutant after 30 mins by NA-star substrate based chemiluminescent assay; method in brief: as §1
Influenza A virus [17] = assay: Antiviral activity against influenza A (A/Osaka/180/2009 (H1N1)) virus harboring neuraminidase H275Y mutant after 30 mins by MUNANA substrate based fluorometric assay; method in brief: as §3
Influenza A virus [18] = assay: Antiviral activity against influenza A (A/Osaka/180/2009 (H1N1)) virus harboring neuraminidase H275Y mutant after 16 to 18 hrs by fetuin substrate based colorimetric assay; method in brief: as §2

Compound | pIC50 (Influenza A virus [1]) | pIC50 (Influenza A virus [2]) | pIC50 (Influenza A virus [3]) | pIC50 (Influenza A virus [4]) | pIC50 (Influenza A virus [5]) | pIC50 (Influenza A virus [6]) | pIC50 (Influenza A virus [7]) | pIC50 (Influenza A virus [8]) | pIC50 (Influenza A virus [9]) | pIC50 (Influenza A virus [10]) | pIC50 (Influenza A virus [11]) | pIC50 (Influenza A virus [12]) | pIC50 (Influenza A virus [13]) | pIC50 (Influenza A virus [14]) | pIC50 (Influenza A virus [15]) | pIC50 (Influenza A virus [16]) | pIC50 (Influenza A virus [17]) | pIC50 (Influenza A virus [18])
CO[C@@H]([C@@H]1OC(C(=O)O)=C[C@H](NC(=N)N)[C@H]1NC(C)=O)[C@H](O)CO [LANINAMIVIR] | 9.47 | 8.67 | 8.98 | 8.95 | 9.04 | 9.11 | 9.06 | 9.05 | 9.09 | 8.92 | 9.32 | 9.13 | 8.97 | 9.47 | 8.67 | 9.09 | 8.84 | 8.48
CC(=O)N[C@H]1[C@H]([C@H](O)[C@H](O)CO)OC(C(=O)O)=C[C@@H]1NC(=N)N [ZANAMIVIR] | 9.38 | 8.58 | 8.94 | 8.55 | 8.94 | 9.37 | 9.00 | 8.71 | 8.62 | 9.08 | 9.46 | 9.40 | 8.99 | 9.38 | 8.44 | 9.29 | 8.89 | 8.50
